This note sets out measurements from ChEMBL document CHEMBL1914331, “N-O chemistry for antibiotics: discovery of N-alkyl-N-(pyridin-2-yl)hydroxylamine scaffolds as selective antibacterial agents using nitroso Diels-Alder and ene chemistry” (J Med Chem, 2011).

For series [1], the system named is Staphylococcus aureus. As to the kind of experiment: Antimicrobial activity against Staphylococcus aureus SG511 assessed after 18 hrs by broth microdilution method. Format: functional. Particulars: SG511, 18 h. In short, it runs like this: (§1)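 CLSI broth microdilution in cation-adjusted MHII broth. 20 mM DMSO stocks were diluted to 512 µM, then serially 2-fold, giving final 128–0.0625 µM with 5×10⁵ CFU/mL inoculum. Incubated 18 h at 37 °C. MIC90 was the lowest concentration giving 90% inhibition by visual turbidity versus DMSO wells. Run in triplicate.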

Series [2] relates to Micrococcus luteus. Description: Antimicrobial activity against Micrococcus luteus ATCC 10240 after 24 hrs by Kirby-Bauer agar diffusion assay. Type of series: functional. A digest of the protocol: (§2)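 Modified Kirby-Bauer well diffusion. Overnight LB cultures (18–24 h) were standardized in 0.9% saline to 0.5 McFarland and mixed into melted MHII agar at 47–50 °C, giving ~5×10³ CFU/mL. 9 mm wells received 50 µL of 2.0 mM compound in 10:1 MeOH:DMSO. Plates were incubated 24 h at 37 °C, then growth-inhibition zone diameter was measured (mm) by caliper.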
For orientation: A growth-free zone around the sample is the usual read-out of agar diffusion tests.

In series [3] the test system is Enterococcus faecalis. As to the kind of experiment: Antimicrobial activity against Enterococcus faecalis ATCC 49532 after 24 hrs by Kirby-Bauer agar diffusion assay. Type of series: functional. In short, it runs like this:
as §2

For series [4], the system named is Micrococcus luteus. Description: Antimicrobial activity against Micrococcus luteus ATCC 10240 assessed after 18 hrs by broth microdilution method. As to conditions: ATCC 10240, 18 h. Type of series: functional. A digest of the protocol:
as §1
A general note: Dilution methods test growth across graded concentrations, often in twofold steps.

The test system of the next series is PC-3. As to the kind of experiment: Cytotoxicity against human PC3 cells. Type of series: cell-based.
Series [5] concerns Staphylococcus aureus. Description: Antimicrobial activity against Staphylococcus aureus SG511 after 24 hrs by Kirby-Bauer agar diffusion assay. Format: functional. In short, it runs like this: as §2
In another series the test system is HeLa. Description: Cytotoxicity against human HeLa cells. Type of series: cell-based.
A further series deals with MCF7. As to the kind of experiment: Cytotoxicity against human MCF7 cells. Type of series: cell-based.
The subject of series [6] is Enterococcus faecalis. Description: Antimicrobial activity against Enterococcus faecalis ATCC 49532 assessed after 18 hrs by broth microdilution method. Format: functional. As to conditions: ATCC 49532, 18 h. A digest of the protocol: as §1

≈ marks a conversion by molar mass, not a printed value.

Turning to `C=C(C)C(C)(C)N(O)c1ccccn1`, the values for the MIC90 in the series with Staphylococcus aureus [1], in the series with Micrococcus luteus [4] and in the series with Enterococcus faecalis [6] were 128 µM (≈ 24.6 µg/mL), 4 µM (≈ 0.769 µg/mL) and greater than 128 µM, respectively. For the same molecule, the “diameter of the inhibition zone (DIZ)” value is given as 33 mm with Micrococcus luteus [2], 18 mm with Enterococcus faecalis [3] and 15 mm with Staphylococcus aureus [5]. For the same molecule, the Activity entry in the series on PC-3, with HeLa and in the series with MCF7 was “Non-toxic” each time.

In the case of `C=C(CN(O)c1ccccn1)c1ccccc1`, the values for the MIC90 with Staphylococcus aureus [1], against Micrococcus luteus [4] and in the series with Enterococcus faecalis [6] were 32 µM (≈ 7.24 µg/mL), 64 µM (≈ 14.5 µg/mL) and greater than 128 µM, respectively. Besides, the entries for the “diameter of the inhibition zone (DIZ)” value in the series on Micrococcus luteus [2], in the series on Enterococcus faecalis [3] and with Staphylococcus aureus [5] were 20 mm, 18 mm and 19 mm, respectively. Further, the Activity result in the series on PC-3, with HeLa and in the series on MCF7 was “Non-toxic” in each case.

For `COc1ccc(CON(Cc2ccccc2)c2ccccn2)cc1`, the MIC90 with Staphylococcus aureus [1], in the series with Micrococcus luteus [4] and in the series on Enterococcus faecalis [6] was greater than 128 µM throughout. The “diameter of the inhibition zone (DIZ)” value with Micrococcus luteus [2], in the series on Enterococcus faecalis [3] and with Staphylococcus aureus [5] was 0 mm in each case. Further, the Activity entry with PC-3, in the series with HeLa and with MCF7 was “Non-toxic” each time.

On to `CN(O)c1ccccn1`, for which the MIC90 (in general, the lowest concentration that inhibits either 90% of growth or 90% of the strains tested, depending on the study) in the series with Staphylococcus aureus [1] is greater than 128 µM; against Micrococcus luteus [4], no less than 128 µM; with Enterococcus faecalis [6], greater than 128 µM. The “diameter of the inhibition zone (DIZ)” value was 18 mm with Micrococcus luteus [2], 0 mm in the series with Enterococcus faecalis [3] and 0 mm in the series with Staphylococcus aureus [5]. The Activity result with PC-3, in the series with HeLa and in the series on MCF7 was “Non-toxic” throughout.

Turning to `CCCN(O)c1ccccn1`, the MIC90 against Staphylococcus aureus [1], in the series on Micrococcus luteus [4] and against Enterococcus faecalis [6] was greater than 128 µM in each case. Moreover, the “diameter of the inhibition zone (DIZ)” value with Micrococcus luteus [2] is listed as 13 mm; in the series on Enterococcus faecalis [3], 0 mm; in the series on Staphylococcus aureus [5], 0 mm. Further, the Activity result in the series on PC-3, in the series with HeLa and in the series on MCF7 was “Non-toxic” in each case.

Regarding `CCCCCCN(O)c1ccccn1`, the MIC90 in the series on Staphylococcus aureus [1] was greater than 128 µM; in the series with Micrococcus luteus [4] it was 128 µM (≈ 24.9 µg/mL); with Enterococcus faecalis [6], greater than 128 µM. Moreover, the “diameter of the inhibition zone (DIZ)” value in the series on Micrococcus luteus [2] was found to be 15 mm; in the series on Enterococcus faecalis [3] it was 16 mm; in the series with Staphylococcus aureus [5] it was 17 mm. The Activity entry with PC-3, in the series with HeLa and in the series on MCF7 was “Non-toxic” throughout.

On to `ON(Cc1ccccc1)c1ccccn1`, for which the MIC90 was 128 µM (≈ 25.6 µg/mL) in the series with Staphylococcus aureus [1], 64 µM (≈ 12.8 µg/mL) against Micrococcus luteus [4] and greater than 128 µM with Enterococcus faecalis [6]. The “diameter of the inhibition zone (DIZ)” value was 24 mm with Micrococcus luteus [2], 20 mm in the series with Enterococcus faecalis [3] and 18 mm in the series on Staphylococcus aureus [5]. The Activity entry with PC-3, in the series with HeLa and in the series on MCF7 was “Non-toxic” throughout.

`CO[C@@H]1C=CC[C@H]1N(O)c1ncccc1C` (racemic): the “diameter of the inhibition zone (DIZ)” value in the series with Micrococcus luteus [2] is reported as greater than 14 mm. In addition, the Activity result with PC-3, in the series with HeLa and with MCF7 was “Non-toxic” in each case.

Regarding `Cc1cccnc1N(O)[C@@H]1CC=C[C@H]1OC(C)C` (racemic), in the series with Micrococcus luteus [2], the “diameter of the inhibition zone (DIZ)” value is greater than 14 mm. In addition, the Activity result in the series on PC-3, in the series with HeLa and in the series on MCF7 was “Non-toxic” in each case.

As to `Cc1cccc(N(O)[C@@H]2CCC=C[C@H]2OC(C)C)n1` (racemic), the “diameter of the inhibition zone (DIZ)” value in the series on Micrococcus luteus [2] is listed as greater than 14 mm. Moreover, the Activity result in the series with PC-3, in the series with HeLa and with MCF7 was “Non-toxic” in each case.

For the molecule `Cc1cccc(N(O)[C@@H]2CCC=C[C@H]2OC(C)(C)C)n1` (racemic), the “diameter of the inhibition zone (DIZ)” value with Micrococcus luteus [2] was greater than 14 mm. For the same molecule, the Activity result in the series on PC-3, in the series with HeLa and in the series with MCF7 was “Non-toxic” each time.

Turning to `Cc1cc(N(O)[C@H]2CC=C[C@@H]2OC(C)(C)C)no1` (racemic), the “diameter of the inhibition zone (DIZ)” value in the series with Micrococcus luteus [2] is listed as greater than 14 mm. The Activity result with PC-3, with HeLa and in the series on MCF7 was “Non-toxic” throughout.

Consider `C=C(CCC=C(C)C)C(CO)N(O)c1ccc(Br)cn1` (racemic), for which the “diameter of the inhibition zone (DIZ)” value in the series on Micrococcus luteus [2] is listed as greater than 14 mm. In addition, the Activity entry in the series with PC-3, in the series on HeLa and with MCF7 was “Non-toxic” in each case.

On to `C=C(C)C(CC/C(C)=C/CO)N(O)c1ccc(Br)cn1` (racemic), for which the “diameter of the inhibition zone (DIZ)” value in the series with Micrococcus luteus [2] was greater than 14 mm. For the same molecule, the Activity result in the series on PC-3, in the series on HeLa and with MCF7 was “Non-toxic” each time.

With `CC1=CCCCC1N(O)c1cc(C)on1` (racemic), the “diameter of the inhibition zone (DIZ)” value in the series on Micrococcus luteus [2] is reported as greater than 14 mm. Moreover, the Activity result in the series with PC-3, in the series on HeLa and in the series on MCF7 was “Non-toxic” each time.

Regarding `CO[C@@H]1C=CCC[C@H]1N(O)C(=O)Cc1ccccc1` (relative stereo), in the series on Micrococcus luteus [2], the “diameter of the inhibition zone (DIZ)” value is “<=14 mm”. The Activity entry with PC-3, in the series on HeLa and in the series with MCF7 was “Non-toxic” each time.

Take `CC(C)O[C@@H]1C=C[C@@H](N(O)c2ccc(Br)cn2)CC1` (relative stereo): the “diameter of the inhibition zone (DIZ)” value with Micrococcus luteus [2] is greater than 14 mm. In addition, the Activity entry with PC-3, in the series with HeLa and in the series with MCF7 was “Non-toxic” each time.

For the molecule `Cc1cccc(N(O)[C@@H]2C=C[C@@H](OC(C)(C)C)C2)n1` (relative stereo), the “diameter of the inhibition zone (DIZ)” value in the series with Micrococcus luteus [2] is listed as greater than 14 mm. Moreover, the Activity entry in the series with PC-3, in the series with HeLa and in the series with MCF7 was “Non-toxic” each time.

As for `ON(c1ccc(Br)cn1)[C@@H]1CCC=C[C@H]1OCc1ccccc1` (relative stereo), in the series on Micrococcus luteus [2], the “diameter of the inhibition zone (DIZ)” value is on record as greater than 14 mm. Moreover, the Activity result in the series on PC-3, in the series on HeLa and with MCF7 was “Non-toxic” in each case.

Consider `O=C(NO)c1ccccc1` [BENZOHYDROXAMATE], for which the “diameter of the inhibition zone (DIZ)” value in the series with Micrococcus luteus [2] is “<=14 mm”. Further, the Activity result in the series with PC-3, with HeLa and with MCF7 was “Non-toxic” each time.

In the case of `O=C(Cc1ccccc1)NO` [PHENYLACETOHYDROXAMIC ACID], the “diameter of the inhibition zone (DIZ)” value in the series with Micrococcus luteus [2] is “<=14 mm”. The Activity entry with PC-3, in the series on HeLa and in the series on MCF7 was “Non-toxic” each time.
